Key:
A549 = assay: Cytotoxicity against human A549 cells assessed as reduction in cell viability resazurin reagent based fluorescent assay; format: functional
In short: (§1)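 Cells seeded at 20,000 per well, attached overnight in experimental medium with 5% FBS at 37 °C, then exposed to varying concentrations of σ2 ligands in 1:9 DMSO/acetone (cisplatin in 0.9% saline) for 24, 48 or 72 h, with re-dosing every 24 h. Matched vehicle controls. Read-out is 0.02% resazurin for 2-3 h, fluorescence ex 560/em 590 nm, viability as % of control. IC50 from non-linear regression of log concentration.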

MIA PaCa-2 = assay: Cytotoxicity against human MIAPaCa2 cells assessed as reduction in cell viability resazurin reagent based fluorescent assay; format: functional; in short: as §1
MCF-10A = assay: Cytotoxicity against human MCF10A cells assessed as reduction in cell viability resazurin reagent based fluorescent assay; in short: as §1
PANC-1 = assay: Cytotoxicity against human PANC1 cells assessed as reduction in cell viability resazurin reagent based fluorescent assay; format: functional; in short: as §1
[1] = target: Sigma non-opioid intracellular receptor 1 (Homo sapiens, UniProt Q99720); assay: Displacement of [3H]-Pentazocine from sigma 1 receptor (unknown origin) expressed in HEK293T cell membranes
PC-3 = assay: Cytotoxicity against human PC3 cells assessed as reduction in cell viability resazurin reagent based fluorescent assay; format: functional; in short: as §1
MDA-MB-468 = assay: Cytotoxicity against human MDA-MB-468 cells assessed as reduction in cell viability resazurin reagent based fluorescent assay; format: functional; in short: as §1
MDA-MB-231 [2] = assay: Cytotoxicity against human MDA-MB-231 cells assessed as reduction in cell viability incubated for 72 hrs by resazurin reagent based fluorescent assay; format: functional; details: MDA-MB-231, 72 h; in short: as §1
MDA-MB-231 [3] = assay: Cytotoxicity against human MDA-MB-231 cells assessed as reduction in cell viability incubated for 48 hrs by resazurin reagent based fluorescent assay; format: functional; details: MDA-MB-231, 48 h; in short: as §1
MDA-MB-231 [4] = assay: Cytotoxicity against human MDA-MB-231 cells assessed as reduction in cell viability incubated for 24 hrs by resazurin reagent based fluorescent assay; format: functional; details: MDA-MB-231, 24 h; in short: as §1
[5] = Displacement of [3H]-DTG from sigma 2 receptor (unknown origin) expressed in HEK293T cell membranes; set-up: species or system Homo sapiens
Homo sapiens = species on record: Homo sapiens; assay: Selectivity index, ratio of Ki for displacement of [3H]-Pentazocine from sigma 1 receptor (unknown origin) expressed in HEK293T cell membranes to KI for displacement of [3H]-DTG from sigma 2 receptor (unknown origin) expressed in HEK293T cell membranes
In short: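 Sigma-1 and sigma-2 binding was run by the NIMH Psychoactive Drug Screening Program. pKi is the mean of three independent experiments, each done at least in triplicate. The index is the ratio of the two receptor Ki values.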

HEK293 = assay: Cytotoxicity against HEK293 cells assessed as reduction in cell viability incubated for 72 hrs by resazurin reagent based fluorescent assay; details: Homo sapiens, HEK293, 72 h; in short: as §1

Sigma non-opioid intracellular receptor 1, sequence (Q99720 whole entry): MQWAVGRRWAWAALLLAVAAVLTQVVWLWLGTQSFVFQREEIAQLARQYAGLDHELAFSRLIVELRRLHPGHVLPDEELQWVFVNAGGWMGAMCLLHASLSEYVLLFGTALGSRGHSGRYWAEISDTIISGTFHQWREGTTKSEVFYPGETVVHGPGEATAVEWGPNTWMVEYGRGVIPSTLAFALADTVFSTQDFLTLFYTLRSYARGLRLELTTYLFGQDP

**Q.** Which IC50 (A549) does the source give for `O/N=C(\CCCN1CCCN(c2ccc(Cl)cc2)CC1)c1ccc(F)cc1` here?
**A.** 5800 nM

**Q.** What about the IC50 (MIA PaCa-2) of the same molecule?
**A.** 1500 nM

**Q.** What about the IC50 (MCF-10A) of the same molecule?
**A.** 20000 nM

**Q.** What about the IC50 (PANC-1) of the same molecule?
**A.** 140 nM

**Q.** What about the Ki [1] of the same molecule?
**A.** 5.1 nM

**Q.** And the IC50 (PC-3)?
**A.** 6900 nM

**Q.** And the IC50 (MDA-MB-468)?
**A.** 4000 nM

**Q.** And the IC50 (MDA-MB-231 [2])?
**A.** 7000 nM

**Q.** And the IC50 (MDA-MB-231 [3])?
**A.** 8000 nM

**Q.** What about the IC50 (MDA-MB-231 [4]) of the same molecule?
**A.** 17000 nM

**Q.** And the Ki [5]?
**A.** 3.5 nM

**Q.** What about the pKi [5] of the same molecule?
**A.** 8.46

**Q.** And the Ratio Ki (Homo sapiens)?
**A.** 1.5

**Q.** With `O=C1C(CCN2CCCN(c3ccc(Cl)cc3)CC2)=Cc2cc(F)ccc21` as the molecule, how does the Ki [1] read?
**A.** 78 nM

**Q.** And the Ki [5]?
**A.** 20 nM

**Q.** What about the pKi [5] of the same molecule?
**A.** 7.7

**Q.** What about the Ratio Ki (Homo sapiens) of the same molecule?
**A.** 3.9

**Q.** For `O/N=C1/c2ccc(F)cc2CC1CCN1CCCN(c2ccc(Cl)cc2)CC1` (stereo not drawn), which IC50 (A549) is on record?
**A.** > 200000 nM

**Q.** What about the IC50 (MIA PaCa-2) of the same molecule?
**A.** 10000 nM

**Q.** What about the IC50 (PANC-1) of the same molecule?
**A.** 76000 nM

**Q.** And the Ki [1]?
**A.** 277 nM

**Q.** What about the IC50 (MDA-MB-231 [3]) of the same molecule?
**A.** 8000 nM

**Q.** And the Ki [5]?
**A.** 407 nM

**Q.** And the pKi [5]?
**A.** 6.4

**Q.** And the Ratio Ki (Homo sapiens)?
**A.** 0.7

**Q.** With `O=C1c2ccc(Cl)cc2CC1CCN1CCN(c2ccc(Cl)cc2)CC1` (stereo not drawn) as the molecule, how does the Ki [1] read?
**A.** 21 nM

**Q.** What about the Ki [5] of the same molecule?
**A.** 18 nM

**Q.** What about the pKi [5] of the same molecule?
**A.** 7.74

**Q.** And the Ratio Ki (Homo sapiens)?
**A.** 1.2

**Q.** Which Ki [1] does the source give for `O=C1c2ccc(F)cc2CC1CCN1CCCN(c2ccc(Cl)cc2)CC1` (stereo not drawn) here?
**A.** 63 nM

**Q.** What about the IC50 (MDA-MB-231 [2]) of the same molecule?
**A.** 20100 nM

**Q.** What about the IC50 (MDA-MB-231 [3]) of the same molecule?
**A.** 23500 nM

**Q.** And the IC50 (MDA-MB-231 [4])?
**A.** 33600 nM

**Q.** What about the IC50 (HEK293) of the same molecule?
**A.** 41300 nM

**Q.** What about the Ki [5] of the same molecule?
**A.** 0.6 nM

**Q.** And the pKi [5]?
**A.** 9.22

**Q.** What about the Ratio Ki (Homo sapiens) of the same molecule?
**A.** 105

**Q.** With `Fc1ccc2c(c1)CC(CCN1CCCN(c3ccccn3)CC1)C2` (stereo not drawn) as the molecule, how does the Ki [1] read?
**A.** 22 nM

**Q.** What about the Ki [5] of the same molecule?
**A.** 1.4 nM

**Q.** And the pKi [5]?
**A.** 8.85

**Q.** And the Ratio Ki (Homo sapiens)?
**A.** 15.7

**Q.** With `O=C1c2ccc(Cl)cc2CC1CCN1CCCN(c2ccc(Cl)cc2)CC1` (stereo not drawn) as the molecule, how does the Ki [1] read?
**A.** 26 nM

**Q.** What about the Ki [5] of the same molecule?
**A.** 19 nM

**Q.** What about the pKi [5] of the same molecule?
**A.** 7.72

**Q.** And the Ratio Ki (Homo sapiens)?
**A.** 1.4

**Q.** With `O=C(CCCN1CCCN(c2ccc(Cl)cc2)CC1)c1ccc(F)cc1` as the molecule, how does the IC50 (A549) read?
**A.** 6200 nM

**Q.** And the IC50 (MIA PaCa-2)?
**A.** 2000 nM

**Q.** And the IC50 (MCF-10A)?
**A.** 22000 nM

**Q.** What about the IC50 (PANC-1) of the same molecule?
**A.** 400 nM

**Q.** What about the IC50 (PC-3) of the same molecule?
**A.** 8200 nM

**Q.** What about the IC50 (MDA-MB-468) of the same molecule?
**A.** 5000 nM

**Q.** What about the IC50 (MDA-MB-231 [2]) of the same molecule?
**A.** 15000 nM

**Q.** And the IC50 (MDA-MB-231 [3])?
**A.** 18000 nM

**Q.** What about the IC50 (MDA-MB-231 [4]) of the same molecule?
**A.** 36000 nM

**Q.** With `O=C1c2ccc(F)cc2CC1CCN1CCCN(c2ccccn2)CC1` (stereo not drawn) as the molecule, how does the Ki [1] read?
**A.** 44 nM

**Q.** What about the Ki [5] of the same molecule?
**A.** 1.8 nM

**Q.** What about the pKi [5] of the same molecule?
**A.** 8.75

**Q.** And the Ratio Ki (Homo sapiens)?
**A.** 24.4

**Q.** For `O=C1c2ccccc2CC1CCN1CCCN(c2ccc(Cl)cc2)CC1` (stereo not drawn), which Ki [1] is on record?
**A.** 21 nM

**Q.** What about the Ki [5] of the same molecule?
**A.** 4.4 nM

**Q.** What about the Ratio Ki (Homo sapiens) of the same molecule?
**A.** 4.8

**Q.** Which results are given for `O=C1c2ccc(F)cc2CC1CCN1CCCN(c2ccc(Cl)cn2)CC1` (stereo not drawn)?
**A.** IC50 (A549): 52000 nM; IC50 (MIA PaCa-2): 42000 nM; IC50 (PANC-1): 51000 nM; Ki [1]: 16 nM; IC50 (MDA-MB-231 [3]): 58000 nM; Ki [5]: 0.7 nM; pKi [5]: 9.13; Ratio Ki (Homo sapiens): 22.9

**Q.** Which Ki [1] does the source give for `O=C1C(CCN2CCCN(c3ccc(Cl)cc3)CC2)=Cc2cc(Cl)ccc21` here?
**A.** 4.9 nM

**Q.** And the Ki [5]?
**A.** 13 nM

**Q.** What about the pKi [5] of the same molecule?
**A.** 7.9

**Q.** What about the Ratio Ki (Homo sapiens) of the same molecule?
**A.** 0.4

Reference: ChEMBL document CHEMBL4390693, “New analogs of SYA013 as sigma-2 ligands with anticancer activity” (Bioorg Med Chem, 2019)
